Assay outcomes (PubChem BioAssay)
ADAM10 inh – ADAM10 inhibition, QFRET primary screen; recombinant ADAM10, EDANS/DABCYL FRET peptide cleavage, 3 h; inhibition, % at 7 µM; 370,000 tested, 0.62% active;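 active = inhibition above a per-campaign cutoff equal to the mean of compounds falling between control-based bounds plus 3 SD, cut at about 20% in these data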;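 note: 0% = DMSO wells while the 100% control is not disclosed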
ADAM17 inh – inhibits human ADAM17; 370,000 tested, 0.83% active; P78536; AID 720648; recombinant ADAM17, EDANS/DABCYL FRET peptide cleavage; inhibition, % at 6.95 µM;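 active = inhibition above the mean of compounds lying between control limits plus 3 SD, set per campaign, cut at about 8.5% in these data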;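 note: 0% = DMSO-only wells as the low control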
NR2E3 ag-1 – activates human photoreceptor nuclear receptor NR2E3 | Q9Y5X4 | 320,000 tested, 0.12% active | GST-NR2E3/biotin-RetCOR TR-FRET, 1536-well | inhibition of corepressor binding, % at 4.78 µM;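 active = percent inhibition above the cutoff of mean plus 3 SD of all tested compounds, set per screening campaign, cut at about 20% in these data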;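 note: 0% = DMSO wells and 100% = biotin wells as full block of FRET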
Target sequence (Q9Y5X4 whole entry, looked up): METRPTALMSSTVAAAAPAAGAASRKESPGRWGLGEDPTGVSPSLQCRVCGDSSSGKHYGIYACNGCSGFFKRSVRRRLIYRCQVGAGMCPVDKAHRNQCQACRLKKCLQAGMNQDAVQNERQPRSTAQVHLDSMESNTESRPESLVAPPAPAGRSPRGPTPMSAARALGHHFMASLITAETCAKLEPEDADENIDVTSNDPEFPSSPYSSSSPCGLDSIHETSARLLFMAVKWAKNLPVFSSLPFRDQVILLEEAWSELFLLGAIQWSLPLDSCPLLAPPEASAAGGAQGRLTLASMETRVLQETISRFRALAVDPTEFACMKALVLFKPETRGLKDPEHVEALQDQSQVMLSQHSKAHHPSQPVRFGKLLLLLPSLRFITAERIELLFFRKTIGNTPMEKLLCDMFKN
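Test system – NR2E3–RetCOR corepressor complex · Quantity – NR2E3 fusion 1.35 nM · Buffer or medium – Tris pH 7.5 · Incubation – Compound–protein incubation for 5 h at 4 °C · Technique – TR-FRET, Eu(K)-anti-GST donor, streptavidin-D2 acceptor, ex 340, em 617/671 nm · Evaluation – percent inhibition of 671/617 nm emission ratio versus biotin and DMSO controls · Plate – 1536-well format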
NR2E3 ag-2 – activates human NR2E3 receptor; inhibition of corepressor binding, % at 3.98 µM; AID 602229; CHO-S Gal4-NCOR/VP16-NR2E3 two-hybrid, luciferase; Q9Y5X4; 360,000 tested, 0.35% active;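 active = inhibition above the mean of all tested compounds plus 3 SD, cut at about 70% in these data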;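 note: 0% = DMSO with NR2E3 transfected cells and 100% = cells lacking NR2E3 construct; higher means lower luciferase signal from less NR2E3 corepressor binding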
GASC-1 inh – human JMJD2C demethylase inhibition; GST-JMJD2C(1-420) H3K9me3 demethylation, DELFIA europium; inhibition, % at 2.35 µM; 330,000 tested, 0.069% active;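 active = more than half of a compound's replicate wells show inhibition beyond 50%, single wells judged on their own value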;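 note: signal counts dimethyl H3K9 product captured on neutravidin plate; 0% = median of DMSO wells and 100% = 0.3 times that DMSO median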
KLK7 zymogen act – proKLK7 (human) activation, primary screen | activation, % at 7 µM | 370,000 tested, 0.9% active | purified proKLK7, EDANS-DABCYL substrate fluorescence; 100% is mature enzyme control, 0% vehicle | P49862;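 active = activation above the mean of all tested compounds plus 3 SD, computed per campaign excluding outliers beyond control limits, cut at about 13% in these data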
Target sequence (P49862 whole entry, looked up): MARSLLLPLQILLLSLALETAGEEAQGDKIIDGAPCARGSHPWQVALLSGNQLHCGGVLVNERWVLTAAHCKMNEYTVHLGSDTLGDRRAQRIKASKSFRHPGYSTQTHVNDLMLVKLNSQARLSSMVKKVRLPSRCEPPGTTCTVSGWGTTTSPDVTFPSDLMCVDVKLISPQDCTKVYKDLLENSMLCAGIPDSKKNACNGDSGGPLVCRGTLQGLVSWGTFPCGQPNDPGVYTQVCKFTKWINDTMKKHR
proKLK7 act conf – confirmation of human kallikrein-7 zymogen activators; purified proKLK7, EDANS-DABCYL substrate fluorescence; scaled: vehicle 0, mature enzyme 100; activation, % at 7 µM; shares compounds with KLK7 zymogen act; 3,200 tested, 68% active; AID 686949;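 active = activation, as change over the incubation, above the mean of all tested compounds plus 3 SD, cut at about 13% in these data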
EDANS interfere – counter-screen for kallikrein-7 activators: EDANS-DABCYL optical interference; 3,200 tested, 80% active; activation, % at 7 µM; shares compounds with KLK7 zymogen act; EDANS-DABCYL substrate fluorescence interference, no enzyme, 4 h; solvent 0%, active enzyme control 100%; AID 686952;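 active = activation above the all-compound mean plus 3 SD, ignoring values outside control-based bounds, cut at about 4.8% in these data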;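 note: value is the 4 h activation minus the activation read at time zero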
EDANS interf – EDANS fluorescence interference in dose response, no enzyme. shares compounds with KLK7 zymogen act. EDANS-DABCYL peptide fluorescence interference. EC50, µM. 250 tested, 20% active;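 active = compounds that raise the fluorescence signal in this interference counterscreen, with EC50 at or below 10 µM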;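 note: intact quenched peptide substrate alone read at 355 nm excitation and 520 nm emission; signal is fluorescence gain from T0 to T4 after four hours at room temperature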
The depositor's hits bear a star; i = inactive; nt = not tested or not shown. Compounds with a hit are over-represented: about 2.5% of the library has one in this group of screens.

SMILES	ADAM10 inh	ADAM17 inh	NR2E3 ag-1	NR2E3 ag-2	GASC-1 inh	KLK7 zymogen act	proKLK7 act conf	EDANS interfere	others
CCOc1ccc(NC(=O)Nc2cc(OCC(F)(F)F)cc(OCC(F)(F)F)c2)cc1	5	2	0	5	1	0	nt	nt
Cc1cc(C)c2nc(N3C(=O)C(O)=C(C(=O)c4ccco4)C3c3cccc(O)c3)sc2c1 (stereo unspecified)	0	1	4	-53	-3	14*	20*	22*
O=C(CS(=O)c1ccc(Br)cc1)N1CCOCC1 (stereo unspecified)	0	-2	2	-49	10	0	nt	nt
CCCN1CCN(CCCNC(=O)c2cc3c(s2)-c2c(C)cccc2OC3)CC1	i	i	1	15	-9	42*	63*	71*
CCc1nc2c(OCCC3CCCCC3)cccn2c1N(C)C(=O)CC(C)C	-11	-4	nt	21	nt	0	nt	nt
COc1ccc(OC)c(C2NC(=O)NC(C)=C2C(=O)OC2CCCCC2)c1 (stereo unspecified)	-6	-3	1	-15	9	19*	-2	1
O=c1c2cc(N3CCOCC3)ccc2[nH]c(=S)n1CCCN1CCCCCC1	-139	-43	10	-9	-2	104*	44*	41*
CC1CN(S(=O)(=O)c2cccc(C(=O)OCc3cc(=O)oc4cc(O)ccc34)c2)CC(C)O1 (stereo unspecified)	-484	-126	1	-6	-7	375*	540*	528*
COC(=O)C[C@H]1CC[C@@H]2[C@H](COC[C@H](O)CN2S(=O)(=O)c2ccccc2OC)O1	-14	-7	nt	nt	nt	0	nt	nt
CCOc1ccc(CCNC(=O)COC(=O)c2ccc(S(=O)(=O)N3CCCC3)cc2)cc1OCC	3	0	0	0	-10	0	nt	nt
COc1cccc(CNC(=O)N2CCN(c3ccccc3)CC2)c1	2	-3	5	-13	0	-1	nt	nt
COc1cc(NC(=O)C/C(C)=N/NC(=O)C(=O)NCCO)c(OC)cc1Cl	-3	-3	-1	-23	-33	0	nt	nt
COc1cccc(CNC(=O)c2ccc3c(c2)N(C)CCS3)c1OC	i	i	3	-38	3	38*	69*	47*	EDANS interf=>70
Cc1c(O)c(CN2CCCCC2)cc2c1oc(=O)c1ccccc12	-8	-6	1	-13	-5	0	nt	nt
O=C1c2ccccc2NC(c2cccc(F)c2)N1Cc1ccco1 (stereo unspecified)	i	-381	-4	-3	31	22*	-3	-8
O=C(O)C(Cc1ccccc1-c1ccccc1)C(=O)O	0	-1	-1	-17	-5	0	nt	nt
COc1ccc(-c2oc3c(c2C#CC(C)(C)O)C(OC)CCC3)cc1 (stereo unspecified)	i	-266	nt	-16	nt	23*	-15	-22
CN1C(=O)c2cccc3c(S(=O)(=O)N(C)C)ccc1c23	i	-219	-1	-25	8	49*	66*	73*
CCN1CC=C2C(C#N)=C(N)C(C#N)(C#N)C(CCc3ccccc3)C2C1 (stereo unspecified)	i	-198	-2	-15	6	30*	15*	16*
CSc1cccc(NC(=S)NCCCN2CCN(c3ccc(F)cc3)CC2)c1	1	-1	3	-6	6	0	nt	nt
CCN1CCSc2ccc(C(=O)NCc3ccccc3F)cc21	i	i	5	4	-25	31*	50*	-26	EDANS interf=>70
C[C@H](CO)N1C[C@H](C)[C@@H](CN(C)S(=O)(=O)c2cccs2)Oc2ccc(NC(=O)NC3CCCCC3)cc2C1=O	0	-2	nt	-18	-4	0	nt	nt
O=C(/C=C/c1cccc([N+](=O)[O-])c1)NCc1ccccc1	-3	3	0	-5	-5	0	nt	nt
O=C1NC(c2ccco2)Nc2ccccc21 (stereo unspecified)	i	-306	4	-19	-8	16*	17*	18*
CC(=O)Nc1ccc(OCC(O)CN2CCN(c3ccc(F)cc3)CC2)cc1 (stereo unspecified)	-3	-4	1	8	5	0	nt	nt
SMILES	ADAM10 inh	ADAM17 inh	NR2E3 ag-1	NR2E3 ag-2	GASC-1 inh	KLK7 zymogen act	proKLK7 act conf	EDANS interfere	others
COCCN(C(=O)c1ccc2c(c1)C(=O)N(c1ccccc1Cl)C2=O)c1c(N)n(CC(C)C)c(=O)[nH]c1=O	-2	-4	nt	8	nt	0	nt	nt
O=C(COc1ccccc1F)Nc1nnc(C2CCCC2)s1	3	1	0	-26	10	0	nt	nt
Cc1cc(C)c2nc(N3C(=O)C(O)=C(C(=O)c4ccco4)C3c3ccc(O)cc3)sc2c1 (stereo unspecified)	3	0	5	-71	4	-1	nt	nt
O=C(Nc1nc2c(s1)CN(Cc1ccccc1)CC2)c1cccc(S(=O)(=O)N2CCc3ccccc32)c1	-179	-44	-4	5	-7	640*	21*	18*
CCNC(=O)/C(C#N)=C/c1c(N2CCN(c3ccccc3)CC2)nc2ccccn2c1=O	i	-280	nt	-39	-3	14*	19*	16*	EDANS interf=i
CCN(C(=O)COC(=O)c1cc(-c2ccc(C)o2)nc2ccccc12)C1CCS(=O)(=O)C1 (stereo unspecified)	-186	-64	-1	-25	9	174*	202*	187*
COc1cc(C(Nc2ccccn2)c2c(NC(=O)c3ccco3)sc(C)c2C)cc(OC)c1OC (stereo unspecified)	5	-2	0	-17	-14	26*	-34	-32
c1cc(-c2cnc3cccnn23)c2cccnc2c1	i	-262	nt	-4	nt	18*	18*	22*
Cc1ccc(S(=O)(=O)N2C[C@H]3[C@H]4C(=O)N(c5ccccc5)C(=O)[C@H]4C[C@H](OC(=O)NCc4ccccc4F)[C@@]3(O)C2)cc1	0	-2	nt	-33	nt	0	nt	nt
CCN1CCN(c2ccc(N3CCN(C(=O)c4ccc(Br)o4)CC3)nn2)CC1	-279	-69	2	-39	-6	19*	6	4.4*
CCc1ccc(OCC(=O)N2CCN=C2c2ccccc2)cc1	4	0	-2	11	-1	0	nt	nt
Cc1noc(C)c1S(=O)(=O)N(C)C[C@@H]1OCc2cnnn2CCCC(=O)N([C@H](C)CO)C[C@@H]1C	-9	-2	nt	-11	nt	0	nt	nt
OC1CNc2c(ccc3ccccc23)C1 (stereo unspecified)	i	-404	nt	-43	nt	14*	1	-6
COc1ccc(C2CC(=O)C(c3ccccc3)=CN2Cc2ccccc2)cc1 (stereo unspecified)	2	4	nt	nt	nt	1	nt	nt
CCN(CC(=O)NC(C)(C)C)C(=O)CN1c2cccc3cccc(c23)S1(=O)=O	-232	-79	-3	1	-6	15*	0	2
CC(=O)Nc1cncc(-c2cccc(C(=O)NC3CC3)c2)n1	-23	-3	nt	-18	nt	0	nt	nt
N#Cc1ccc(/C=C2\CC3(OC(=O)c4ccccc4)CCCN2C3)cc1 (stereo unspecified)	-13	-2	nt	nt	nt	0	nt	nt
